26 compounds from ChEMBL document CHEMBL4321818, “Anti-biofilm Agents against Pseudomonas aeruginosa: A Structure-Activity Relationship Study of C-Glycosidic LecB Inhibitors” (J Med Chem, 2019) can be followed below.

The structures appear in SMILES notation. Activity calls are given as the source filed them.

One may read the IC50 as the concentration at which inhibition is half-maximal. For orientation: inhibition means the percentage by which the read-out fell short of the control. Read a low inhibition as a response near the control. A word on the half-life: it is the time needed for the level to fall by half in the phase considered.

The target of data set [1] is T1, Fucose-binding lectin PA-IIL (Pseudomonas aeruginosa (strain ATCC 15692 / DSM 22644 / CIP 104116 / JCM14847 / LMG 12228 / 1C / PRS 101 / PAO1), UniProt Q9HYN5). Kind of data set: Inhibition of N-(fluorescein-5-yl)-N'-(alpha-L-fucopyranosyl ethylen)thiocarbamide binding to Pseudomonas aeruginosa PAO1 LecB incubated for 22 to 24 hrs by fluorescence polarization assay.
Target sequence in this assay (Q9HYN5 whole entry): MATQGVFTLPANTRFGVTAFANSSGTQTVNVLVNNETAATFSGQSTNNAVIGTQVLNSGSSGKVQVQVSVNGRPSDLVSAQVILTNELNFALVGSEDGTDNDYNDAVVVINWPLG

Data set [2] concerns the target T1, Fucose-binding lectin PA-IIL. Put plainly: Inhibition of N-(fluorescein-5-yl)-N'-(alpha-L-fucopyranosyl ethylen)thiocarbamide binding to Pseudomonas aeruginosa PA14 LecB incubated for 22 to 24 hrs by fluorescence polarization assay. A general note: Polarisation of emitted light reports the rotation of a fluorescent probe.
Target sequence in this assay (Q9HYN5 1-115): as the sequence (Q9HYN5 whole entry) above
Data set [3] in a line: Intrinsic clearance in C57BL/6J mouse liver microsomes at 1 uM preincubated for 10 mins followed by NADPH addition and measured up to 45 mins by LC-MS/MS analysis. Format: ADME, Microsome. Particulars: 0.75 h. In outline: (§1)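 Compound at 1 µM in 0.1 M phosphate buffer pH 7.4 with liver microsomes at 0.5 mg/mL. Preincubated 10 min, then started with an NADPH regenerating system. Sampled at 1–45 min at 37 °C and quenched in MeCN with internal standard. Supernatant analyzed by LC-MS/MS. CLint = −slope of ln(peak area ratio) vs time × 1000/protein concentration. CYP marker substrates served as quality control.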

Data set [4] in a line: Intrinsic clearance in human liver microsomes at 1 uM preincubated for 10 mins followed by NADPH addition and measured up to 45 mins by LC-MS/MS analysis. Format: ADME, Microsome. As to conditions: 0.75 h. A digest of the protocol: as §1
Data set [5] can be described thus: Stability in mouse plasma at 25 uM measured up to 120 mins by HPLC-MS analysis. Format: ADME, cell-free. Particulars: 2 h. A digest of the protocol: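 Compound from DMSO added to mouse plasma (pH 7.4, 37 °C) at 25 µM final. Incubated 0, 15, 30, 60, 90 and 120 min at 37 °C. Aliquots extracted with methanol containing internal standard and analyzed by HPLC-MS, normalized to internal standard and time 0. Procaine and propoxycaine served as unstable controls, procainamide (250 µM) as stable control. At least three independent repeats.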

In data set [6] the test system is HepG2. Kind of data set: Cytotoxicity against human HepG2 cells assessed as reduction in cell viability up to 100 uM after 24 hrs by MTT assay. Particulars: hepg2, 24 h. The format is cell-based. A digest of the protocol:
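Hep G2 cells grown in DMEM with 10% heat-inactivated FCS at 37 °C, 5% CO2, seeded and grown to 75% confluency. Exposed to 0.01–100 µM compound (DMSO stock diluted in PBS, final DMSO 0.1%) for 24 h. Washed, then MTT at 1 mg/mL final for 3 h. Solubilized in 0.04 M HCl/2-propanol, read at 560 nm with 670 nm reference. Normalized as (A−B)/(C−B), with B the Triton X-100 (0.5%) control and C the vehicle control. At least three assays.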
In general terms: Formazan colour is commonly taken as a measure of viable cells.

Data set [7] is described as follows: Protein binding in CD1 mouse plasma after 2 hrs by HPLC analysis relative to control. Particulars: for fraction unbound at 2 h: CD1, mouse, read-out: PPB; for PPB: mouse, 2 h. The format is ADME, cell-free. In outline: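 Rapid equilibrium dialysis with compound at 100 µM final in pooled CD-1 mouse plasma, naproxen as control. Incubated 37 °C for 2 h at 800 rpm. Samples matrix-matched, extracted with cold MeCN/H2O (90:10) containing caffeine internal standard, and quantified by HPLC-MS/MS. %free = buffer/plasma chamber concentration × 100; %bound = 100 − %free.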

In data set [8] the test system is Pseudomonas aeruginosa. Kind of data set: Antibacterial activity against Pseudomonas aeruginosa PA14 transfected with pMP7605 plasmid at 100 uM after 23 hrs by fluorescence based confocal light microscopic analysis. Format: functional, organism-based.
Data set [9] concerns Pseudomonas aeruginosa. Kind of data set: Antibiofilm activity against Pseudomonas aeruginosa PA14 transfected with pMP7605 plasmid at 100 uM after 48 hrs by fluorescence based confocal light microscopic analysis relative to control. Format: functional. As to conditions: PA14, 48 h. A digest of the protocol:
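P. aeruginosa PA14 wild type carrying the mCherry plasmid pMP7605 was grown overnight in LB at 37 °C, then diluted to OD600 0.02 in M63 minimal medium. Compound (100 µM final, from DMSO stock) was added and cultures incubated 48 h at 30 °C. Biofilm biomass was quantified by confocal laser scanning microscopy versus DMSO control; means ± SD of three independent assays, Student's t test.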

A short description of data set [10]: Half life in CD1 mouse plasma at 10 mg/kg, po or ip after 24 hrs. Format: ADME, organism-based.
Data set [11] deals with HepG2. Kind of data set: Cytotoxicity against human HepG2 cells assessed as cell viability at 100 uM after 24 hrs by MTT assay relative to control. Format: cell-based. As to conditions: hepg2, 24 h. In outline: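 Hep G2 cells in DMEM + 10% FCS were grown to 75% confluency, then exposed to compound (0.01–100 µM, 0.1% DMSO final) for 24 h at 37 °C, 5% CO2. MTT was added at 1 mg/mL final for 3 h and solubilised in 0.04 M HCl/2-propanol; A560 read with 670 nm reference. Normalised (A−B)/(C−B) to 0.5% Triton X-100 and vehicle controls; SD of ≥3 assays.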

Data set [12] in a line: Solubility of compound in TBS/Ca containing 1% DMSO at 1 mM. As to conditions: 1000 µM.

On to `C[C@@H]1O[C@H](CNS(=O)(=O)c2ccc(C#CCCc3ccccc3)s2)[C@@H](O)[C@H](O)[C@@H]1O`, for which the IC50 in [1] was determined as 3.13 µM; in data set [2], 0.4 µM.
`Cc1ccc(C#Cc2ccc(S(=O)(=O)NC[C@H]3O[C@@H](C)[C@@H](O)[C@@H](O)[C@@H]3O)s2)cc1`: the figures for the IC50 in [1] and in data set [2] were 1.72 µM and 0.35 µM, respectively.
As to `Cc1ccc(S(=O)(=O)NC[C@H]2O[C@@H](C)[C@@H](O)[C@@H](O)[C@@H]2O)s1`, the half-inhibitory concentration (IC50) in [1] was found to be 3.53 µM; in data set [2] it was 0.56 µM. The “Intrinsic clearance (CLint)” value in [3] is 10 µL/min/mg; in data set [4], below 10 µL/min/mg. Further, the Stability result in [5] was “Stable”. For the same compound, the Activity result in the data set on HepG2 [6] is reported as “Non-Toxic”. Further, in data set [7], the fraction unbound at 2 h was in the range of 0.3 to 0.4.
For `C[C@@H]1O[C@H](CNS(=O)(=O)c2ccc(/C=C\c3ccccc3)s2)[C@@H](O)[C@H](O)[C@@H]1O`, the values for the IC50 in [1] and in [2] were 2.32 µM and 0.44 µM, respectively.
With `Cc1ccccc1C#Cc1ccc(S(=O)(=O)NC[C@H]2O[C@@H](C)[C@@H](O)[C@@H](O)[C@@H]2O)s1`, the IC50 in data set [1] is 1.62 µM; in data set [2], 0.27 µM.
Turning to `C[C@@H]1O[C@H](CNC(=O)c2cc3ccccc3o2)[C@@H](O)[C@H](O)[C@@H]1O`, the figures for the IC50 in data set [1] and in data set [2] were 10.2 µM and 2.41 µM, respectively.
As for `Cc1cc(S(=O)(=O)NC[C@H]2O[C@@H](C)[C@@H](O)[C@@H](O)[C@@H]2O)c(C)s1`, in the data set with Pseudomonas aeruginosa [8], the result was inactive. This compound also had an inhibition at 100 µM in the data set with Pseudomonas aeruginosa [9] above 80%. Moreover, the “Intrinsic clearance (CLint)” value in data set [3] and in data set [4] was below 10 µL/min/mg each time. In data set [5], the Stability result is recorded as “Stable”. Moreover, the Activity entry in the data set on HepG2 [6] is listed as “Non-Toxic”. Also, in [7], the fraction unbound at 2 h was in the range of 0.3 to 0.4.
With `Cc1ccsc1S(=O)(=O)NC[C@H]1O[C@@H](C)[C@@H](O)[C@@H](O)[C@@H]1O`, the IC50 worked out at 1.32 µM in [1] and 0.2 µM in [2].
For `Cc1cccc(C#Cc2ccc(S(=O)(=O)NC[C@H]3O[C@@H](C)[C@@H](O)[C@@H](O)[C@@H]3O)s2)c1`, the values for the IC50 in [1] and in [2] were 1.72 µM and 0.3 µM, respectively.
Consider `Cc1cc(S(=O)(=O)NC[C@H]2O[C@@H](C)[C@@H](O)[C@@H](O)[C@@H]2O)c(C(F)(F)F)o1`, for which the results for the IC50 in data set [1] and in [2] were 3.47 µM and 0.46 µM, respectively.
`C[C@@H]1O[C@H](CNS(=O)(=O)c2cccs2)[C@@H](O)[C@H](O)[C@@H]1O` registered a PPB in data set [7] of 81%. Further, the half-life in data set [10] was found to be 34 min.
Take `COc1ccc(C#Cc2ccc(S(=O)(=O)NC[C@H]3O[C@@H](C)[C@@H](O)[C@@H](O)[C@@H]3O)s2)cc1`: the IC50 in [1] worked out at 1.75 µM; in data set [2], 0.28 µM.
On to `CCc1ccc(S(=O)(=O)NC[C@H]2O[C@@H](C)[C@@H](O)[C@@H](O)[C@@H]2O)s1`, for which the figures for the IC50 in [1] and in data set [2] were 4.02 µM and 0.38 µM, respectively.
For `C[C@@H]1O[C@H](CNS(=O)(=O)c2ccco2)[C@@H](O)[C@H](O)[C@@H]1O` the same measures were 3.15 µM and 0.46 µM.
With `C[C@@H]1O[C@H](CNS(=O)(=O)c2ccn(C)n2)[C@@H](O)[C@H](O)[C@@H]1O`, the IC50 in [1] stood at 7.01 µM; in data set [2] it was 0.73 µM.
For the compound `C[C@@H]1O[C@H](CNS(=O)(=O)c2ccc(C#Cc3ccccc3)s2)[C@@H](O)[C@H](O)[C@@H]1O`, the outcome in the data set on Pseudomonas aeruginosa [8] was inactive. In the data set on Pseudomonas aeruginosa [9], this compound returned an inhibition at 100 µM above 90%. Moreover, the “Intrinsic clearance (CLint)” value in data set [3] and in data set [4] was below 10 µL/min/mg each time. Besides, the Stability entry in data set [5] is recorded as “Stable”. Also, the Activity with HepG2 [11] came out at 64%. The fraction unbound at 2 h in data set [7] was in the range of 0.3 to 0.4.
For `C[C@@H]1O[C@H](CNS(=O)(=O)c2ccc(Br)s2)[C@@H](O)[C@H](O)[C@@H]1O`, the values for the IC50 in data set [1] and in [2] were 3.31 µM and 0.57 µM, respectively.
`C[C@@H]1O[C@H](CNC(=O)c2ccc(-c3ccccc3)s2)[C@@H](O)[C@H](O)[C@@H]1O`: the solubility entry in data set [12] was “Insoluble”.
For `Cc1oncc1S(=O)(=O)NC[C@H]1O[C@@H](C)[C@@H](O)[C@@H](O)[C@@H]1O`, the “Intrinsic clearance (CLint)” value in data set [3] and in data set [4] was below 10 µL/min/mg in each case. In addition, the Stability result in data set [5] was “Stable”. The Activity result in the data set with HepG2 [6] is on record as “Non-Toxic”. In data set [7], the fraction unbound at 2 h fell in the range of 0.3 to 0.4.
In the case of `CO[C@H]1O[C@H](CNS(=O)(=O)c2cccs2)[C@@H](O)[C@H](O)[C@@H]1O`, in [7], the fraction unbound at 2 h fell in the range of 0.3 to 0.4.
For `C[C@@H]1O[C@H](CNS(=O)(=O)c2ccsc2)[C@@H](O)[C@H](O)[C@@H]1O`, the concentration for half-maximal inhibition (IC50) in data set [1] came out at 1.85 µM; in data set [2], 0.59 µM.
For the compound `Cc1csc(S(=O)(=O)NC[C@H]2O[C@@H](C)[C@@H](O)[C@@H](O)[C@@H]2O)c1`, the IC50 in [1] turned out to be 2.55 µM; in data set [2] it was 0.32 µM.
Compound `Cc1cc(C)c(S(=O)(=O)NC[C@H]2O[C@@H](C)[C@@H](O)[C@@H](O)[C@@H]2O)c(C)c1` registered a PPB in data set [7] of 73%. This compound had a half-life in [10] of 17 min.
As to `C[C@@H]1O[C@H](CNS(=O)(=O)c2cc(Cl)c(Cl)s2)[C@@H](O)[C@H](O)[C@@H]1O`, the “Intrinsic clearance (CLint)” value in data set [3] and in [4] was below 10 µL/min/mg each time. The Stability entry in data set [5] was “Stable”. Besides, the Activity entry in the data set with HepG2 [6] is “Non-Toxic”.
As for `C[C@@H]1O[C@H](CNC(=O)c2ccccc2)[C@@H](O)[C@H](O)[C@@H]1O`, the IC50 is 8.73 µM in [1] and 3.54 µM in data set [2].
As to `CO[C@H]1O[C@H](CNS(=O)(=O)c2c(C)cc(C)cc2C)[C@@H](O)[C@H](O)[C@@H]1O`, in data set [7], the fraction unbound at 2 h is 0.3 to 0.4.
